The text below walks through data of ChEMBL document CHEMBL1143730, “Probing the bioactive constituents from chemotypes of the sponge Psammocinia aff. bulbosa” (J Nat Prod, 2007).

The subject of series [1] is HCT-116. Description: Survivability of human HCT116 cells assessed as cell kill at >= 2 ng/mL after 24 hrs. It counts as functional.
Series [2] relates to HCT-116. Description: Antitumor activity in human HCT116 tumor-bearing SCID mouse at 31 ug/kg bolus injection after 23 days relative to control. It counts as functional. Summed up: (§1)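 SCID mice (>17 g, weights within 5 g) implanted subcutaneously with 10⁶ tissue-culture-derived HCT-116 cells, 5 per group. Starting 1 day after inoculation, a single intravenous tail-vein bolus (drug at […], 0.25 mL) was given in DMSO diluted 1:1 with Cremophor–propylene glycol (40:60), then ≥20-fold in saline. Tumor weight followed daily. Minimum %T/C reported. Sacrifice at day 30.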

Series [3] has as its system HCT-116. Put plainly: Survivability of human HCT116 cells assessed as cell kill at >=120 pg/mL after 168 hrs. It counts as functional.
Series [4] deals with Mus musculus. Description: Toxicity in SCID mouse at 125 ug/kg bolus injection. The series is classed as organism-based. As to conditions: in vivo, 0.125 mg/kg. Summed up:
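HCT-116 tumor-bearing SCID mice (>17 g, 5 per group). Single intravenous tail-vein bolus of 125 μg/kg (drug at […], 0.25 mL) started 1 day after subcutaneous inoculation of 10⁶ cells. Vehicle was DMSO diluted 1:1 with Cremophor–propylene glycol (40:60), then ≥20-fold in saline. Mice were monitored until sacrifice at day 30.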

The test system of series [5] is HT-29. Description: Growth inhibition of HT29 cells. The series is classed as functional, cell-based. The note with it: Homo sapiens. Summed up:
(§2)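 Cells seeded at 5×10^4 per T25 flask in RPMI 1640 with 15% BCS, pen/strep and glutamine. After 3 days (log phase, 5×10^5 cells/flask), compound was added at 10 to 10^-5 μg/mL. After 3 more days, cells were trypsinized and viable and dead cells counted by 0.08% trypan blue exclusion. IC50 determined.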

Series [6] relates to MDA-MB-231. Put plainly: Growth inhibition of MDA-MB-231 cells. As to conditions: Homo sapiens. The series is classed as functional, cell-based. Summed up:
as §2

For series [7], the system named is HCT-116. Description: Survivability of human HCT116 cells assessed as cell kill at >=3 ng/mL after 2 hrs. The series is classed as functional.
Series [8] deals with HCT-116. Put plainly: Antitumor activity in human HCT116 tumor-bearing SCID mouse at 62 ug/kg bolus injection after 23 days relative to control. The series is classed as functional. Summed up:
as §1

Series [9] can be described thus: Growth inhibition of H125 cells. The series is classed as functional, cell-based. As to conditions: Homo sapiens, NCI-H125. Summed up: as §2
The subject of series [10] is L1210. Description: Growth inhibition of L1210 cells. It counts as functional, cell-based. As to conditions: Mus musculus. Summed up:
as §2

Converted amounts (≈) assume the structure as drawn.

For the compound `C=C(C)C[C@H](OC)[C@H](O)C(=O)N[C@@H](OC)C1C[C@@H](O)C(C)(C)[C@@H](C[C@H](O)[C@@H](C)[C@@H]2Cc3c(C)c(O)cc(O)c3C(=O)O2)O1` (stereo not given in full) [IRCINIASTATIN], the Survival in series [1], in series [3] and in series [7] was 90% throughout. For the same compound, the Activity in series [2] was 86%; in [4], “Toxic”; in series [8] it was 75%. In addition, the IC50 turned out to be 5 ng/mL (≈ 8.2 nM) in [5], 0.2 ng/mL (≈ 0.328 nM) in series [6], 0.12 ng/mL (≈ 0.197 nM) in series [9] and 0.18 ng/mL (≈ 0.295 nM) in series [10].

As a reminder, the IC50 is the concentration needed to halve the response being measured. Low readings indicate greater potency, high ones weaker potency.
